Data on one compound can be found in ChEMBL document CHEMBL3414433, “Discovery and profiling of a selective and efficacious Syk inhibitor” (J Med Chem, 2015).

SMILES strings stand for the structures. Calls of active or inactive are those of the source. The rule behind the calls is not given here.

Series [1] is filed under the species Canis familiaris. Nature of the series: Hepatotoxicity in dog assessed as bile plugs measured for 4 weeks by GLP study. The class given is toxicity, organism-based, Canis lupus familiaris. Conditions: in vivo, 672 h.
Series [2] has as its target T1, Tyrosine-protein kinase ZAP-70 (Homo sapiens, UniProt P43403).
T1 sequence (P43403 whole entry): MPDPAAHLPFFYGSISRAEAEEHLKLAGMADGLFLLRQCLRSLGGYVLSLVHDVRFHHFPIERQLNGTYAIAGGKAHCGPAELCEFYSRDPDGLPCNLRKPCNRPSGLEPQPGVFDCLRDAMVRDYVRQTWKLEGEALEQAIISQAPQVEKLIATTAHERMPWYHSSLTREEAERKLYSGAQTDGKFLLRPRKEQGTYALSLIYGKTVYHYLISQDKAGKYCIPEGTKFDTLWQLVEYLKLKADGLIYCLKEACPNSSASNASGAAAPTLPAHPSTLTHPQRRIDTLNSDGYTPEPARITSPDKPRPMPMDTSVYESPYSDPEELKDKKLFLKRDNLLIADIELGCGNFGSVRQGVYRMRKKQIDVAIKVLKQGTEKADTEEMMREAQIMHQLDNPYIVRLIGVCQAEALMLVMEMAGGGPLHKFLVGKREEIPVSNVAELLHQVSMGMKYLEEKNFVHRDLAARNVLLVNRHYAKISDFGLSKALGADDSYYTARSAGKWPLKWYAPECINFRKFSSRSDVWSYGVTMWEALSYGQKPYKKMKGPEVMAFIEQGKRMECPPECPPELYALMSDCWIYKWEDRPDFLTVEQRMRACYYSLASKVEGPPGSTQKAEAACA
Nature of the series: Inhibition of human ZAP70.

The species named for series [3] is Rattus norvegicus. Nature of the series: Hepatotoxicity in rat assessed as portal inflammation measured for 4 weeks by GLP study. It is filed as toxicity, organism-based. To be noted: in vivo, 672 h.
For series [4], the system named is Rattus norvegicus. Nature of the series: Antiarthritic activity in Lewis rat collagen-induced arthritis model assessed as reduction of joint damage/erosions in hind paw at 3 to 30 mg/kg, po qd administered on day 15 post immunization measured after day 28 by Giemsa/safranin O staining-based assay. The class given is functional, organism-based. Summed up: (§1)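 Female Lewis rats (140−160 g), arthritis induced by porcine collagen immunization (day 0) and boost (day 7); rats with swollen joints randomized, dosed orally once daily from day 15 to day 28. Hind paws taken on day 28, fixed in 10% buffered formalin for 48 h, decalcified over 16 days, paraffin-embedded; 3 μm sections stained with Giemsa and safranin O and scored.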

The subject of series [5] is Rattus norvegicus. Kind of series: Antiarthritic activity in Lewis rat collagen-induced arthritis model assessed as reversal of paw swelling at 3 to 30 mg/kg, po qd administered on day 15 post immunization measured after day 28. The class given is functional, organism-based. The procedure, abridged:
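Collagen arthritis in female Lewis rats (porcine collagen day 0, boost day 7); swollen-joint rats randomized and given oral doses of 3, 10 or 30 mg/kg once daily, days 15–28. Swelling scored visually three times a week, per paw 0−3 metatarsal plus 0−3 ankle, composite 0−12 per rat; group means calculated.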

Series [6] has as its system Rattus norvegicus. Kind of series: In vivo inhibition of Syk in Lewis rat assessed as reduction in FcgR-induced SLP76 phosphorylation in peripheral blood monocytes at 22 mg/kg, po measured after 24 hrs relative to vehicle-treated control. It is filed as functional. Summed up:
(§2)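 Single oral dose of 22 mg/kg to Lewis rats; blood sampled at 2, 4 and 24 h after dosing for compound level and ex vivo FcγR-induced phospho-SLP76 in peripheral blood monocytes.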

Series [7] in a line: Drug uptake in Lewis rat blood at 22 mg/kg, po measured after 24 hrs. The arrangement: dose 22 mg/kg, route oral. Conditions: read-out: Drug uptake. The class given is ADME, organism-based. Summed up:
as §2

A short description of series [8]: Clearance in Beagle dog at 0.1 mg/kg, iv and 0.3 mg/kg, po. Conditions: in vivo. It is filed as ADME, organism-based, Canis lupus familiaris. Summed up:
(§3)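 One-in-one dosing in Beagle dogs: i.v. 0.1 mg/kg in NMP/PEG200 (3:7); p.o. 0.3 mg/kg in MC/water (0.5:99.5). Exposure values dose normalized.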

Series [9] in a line: Drug uptake in blood of Lewis rat collagen-induced arthritis model at 3 mg/kg, po qd administered on day 15 post immunization measured at 4 hrs on day 18. The arrangement: dose 3 mg/kg, route oral. To be noted: read-out: Drug uptake. It is filed as ADME, organism-based. The procedure, abridged: (§4)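 Collagen-arthritic Lewis rats given 3, 10 or 30 mg/kg p.o. once daily from day 15; blood levels measured on day 18 (third day of treatment) at 4, 8 and 24 h after dosing.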

Series [10] has as its system Rattus norvegicus. Kind of series: In vivo inhibition of Syk in Lewis rat assessed as reduction in FcgR-induced SLP76 phosphorylation in peripheral blood monocytes at 22 mg/kg, po measured after 2 hrs relative to vehicle-treated control. The class given is functional. Summed up:
as §2

Series [11] addresses STE20-like serine/threonine-protein kinase (Homo sapiens, UniProt Q9H2G2). Nature of the series: Competitive binding affinity to human SLK.
Series [12] is described as follows: Drug uptake in blood of Lewis rat collagen-induced arthritis model at 3 mg/kg, po qd administered on day 15 post immunization measured at 24 hrs on day 18. It is filed as ADME, organism-based. The arrangement: dose 3 mg/kg, route oral. To be noted: read-out: Drug uptake. Summed up: as §4
Series [13] in a line: Oral bioavailability in Beagle dog at 0.3 mg/kg. The class given is ADME, organism-based, Canis lupus familiaris. Conditions: in vivo. Summed up:
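Beagle dogs dosed one-in-one. The i.v. dose was 0.1 mg/kg in NMP/PEG200 (3:7), and the p.o. dose was 0.3 mg/kg in MC/water (0.5:99.5). Blood levels were followed after each route.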

Series [14] has as its target Tyrosine-protein kinase SYK (Homo sapiens, UniProt P43405). Nature of the series: Inhibition of Syk in anti-igM stimulated human Ramos B cells assessed as phospho-BLNK level preincubated for 30 mins followed by anti-IgM stimulation measured after 15 mins by flow cytometric analysis. It is filed as cell-based. On the technique in general: A flow cytometer gives signals particle by particle.

The nature of series [15]: Drug uptake in blood of Lewis rat collagen-induced arthritis model at 30 mg/kg, po qd administered on day 15 post immunization measured at 4 hrs on day 18. It is filed as ADME, organism-based. The arrangement: dose 30 mg/kg, route oral. Conditions: read-out: Drug uptake. The procedure, abridged:
as §4

In series [16] the target is Serine/threonine-protein kinase PAK 4 (Homo sapiens, UniProt O96013). Kind of series: Competitive binding affinity to human PAK4.
The subject of series [17] is Canis familiaris. Kind of series: Dose normalized AUC in Beagle dog at 0.3 mg/kg, po. It is filed as ADME, organism-based, Canis lupus familiaris. The arrangement: dose 0.3 mg/kg, route oral. Conditions: in vivo. Summed up: as §3
In series [18] the test system is Rattus norvegicus. Nature of the series: In vivo inhibition of Syk in Lewis rat assessed as reduction in FcgR-induced SLP76 phosphorylation in peripheral blood monocytes at 22 mg/kg, po measured after 4 hrs relative to vehicle-treated control. It is filed as functional. Summed up:
as §2

For series [19], the species on record is Canis familiaris. Kind of series: Hepatotoxicity in dog assessed as portal inflammation measured for 4 weeks by GLP study. To be noted: in vivo, 672 h. The class given is toxicity, organism-based, Canis lupus familiaris.
In series [20] the test system is Rattus norvegicus. Kind of series: Antiarthritic activity in Lewis rat collagen-induced arthritis model assessed as reduction of proteoglycan loss in hind paw at 3 to 30 mg/kg, po qd administered on day 15 post immunization measured after day 28 by Giemsa/safranin O staining-based assay. It is filed as functional, organism-based. Summed up:
as §1

Serine/threonine-protein kinase PAK 4, sequence (O96013 whole entry): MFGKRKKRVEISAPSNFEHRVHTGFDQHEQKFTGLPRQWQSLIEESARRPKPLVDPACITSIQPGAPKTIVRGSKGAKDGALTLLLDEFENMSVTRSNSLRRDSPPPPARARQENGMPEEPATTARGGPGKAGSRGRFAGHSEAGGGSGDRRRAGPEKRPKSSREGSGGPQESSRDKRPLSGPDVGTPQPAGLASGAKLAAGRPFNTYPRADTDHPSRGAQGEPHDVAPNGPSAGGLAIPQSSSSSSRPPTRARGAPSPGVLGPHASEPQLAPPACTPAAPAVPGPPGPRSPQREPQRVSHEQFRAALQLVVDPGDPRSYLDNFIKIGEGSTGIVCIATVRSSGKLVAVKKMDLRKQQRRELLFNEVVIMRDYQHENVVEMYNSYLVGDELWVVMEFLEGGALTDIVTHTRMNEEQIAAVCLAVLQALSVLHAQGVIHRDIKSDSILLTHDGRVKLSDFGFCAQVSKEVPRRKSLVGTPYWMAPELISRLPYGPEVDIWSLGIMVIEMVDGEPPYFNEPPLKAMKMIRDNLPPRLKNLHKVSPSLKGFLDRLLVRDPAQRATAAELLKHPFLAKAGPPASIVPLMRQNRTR
STE20-like serine/threonine-protein kinase, sequence (Q9H2G2 whole entry): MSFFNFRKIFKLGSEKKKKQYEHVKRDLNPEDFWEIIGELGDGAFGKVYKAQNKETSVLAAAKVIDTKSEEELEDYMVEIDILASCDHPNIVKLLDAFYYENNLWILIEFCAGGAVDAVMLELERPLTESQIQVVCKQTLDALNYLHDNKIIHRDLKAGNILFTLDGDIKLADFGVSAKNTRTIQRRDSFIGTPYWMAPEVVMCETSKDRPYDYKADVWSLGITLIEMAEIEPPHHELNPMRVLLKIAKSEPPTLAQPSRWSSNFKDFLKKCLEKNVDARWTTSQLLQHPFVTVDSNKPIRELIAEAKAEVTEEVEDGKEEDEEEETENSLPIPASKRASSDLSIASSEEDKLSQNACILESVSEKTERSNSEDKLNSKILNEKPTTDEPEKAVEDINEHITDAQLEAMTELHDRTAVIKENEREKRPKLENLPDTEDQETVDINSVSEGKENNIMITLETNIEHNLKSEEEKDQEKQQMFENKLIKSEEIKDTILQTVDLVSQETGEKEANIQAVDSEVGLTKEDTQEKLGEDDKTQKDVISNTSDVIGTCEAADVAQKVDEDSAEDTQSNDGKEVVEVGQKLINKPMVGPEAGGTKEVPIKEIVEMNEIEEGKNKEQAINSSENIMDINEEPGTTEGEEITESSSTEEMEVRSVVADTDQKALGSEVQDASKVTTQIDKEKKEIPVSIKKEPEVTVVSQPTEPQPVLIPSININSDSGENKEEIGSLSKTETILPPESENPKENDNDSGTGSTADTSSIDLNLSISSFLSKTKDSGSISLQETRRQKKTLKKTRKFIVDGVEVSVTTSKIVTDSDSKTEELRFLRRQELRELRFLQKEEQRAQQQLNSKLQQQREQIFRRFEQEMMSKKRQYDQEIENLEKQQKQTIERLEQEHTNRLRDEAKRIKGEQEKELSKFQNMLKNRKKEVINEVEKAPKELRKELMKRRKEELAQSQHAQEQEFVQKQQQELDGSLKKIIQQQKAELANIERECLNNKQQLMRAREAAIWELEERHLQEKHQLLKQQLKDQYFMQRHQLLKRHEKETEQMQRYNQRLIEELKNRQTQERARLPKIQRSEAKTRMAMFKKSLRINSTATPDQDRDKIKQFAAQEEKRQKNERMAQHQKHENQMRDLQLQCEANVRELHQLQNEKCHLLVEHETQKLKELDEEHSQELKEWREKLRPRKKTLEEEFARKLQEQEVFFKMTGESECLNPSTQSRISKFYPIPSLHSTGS

`NC(=O)c1nnc(N[C@@H]2CCCC[C@@H]2N)nc1Nc1cccc2cc[nH]c12`: the Activity entry in series [1], in [3] and in [19] was “Toxic” throughout. For the same compound, the IC50 (commonly the concentration that gives 50% inhibition) is 251 nM in [2] and 99 nM in series [14]. Besides, the outcome in series [4], in series [5] and in [20] was Active. Moreover, the inhibition in vivo (as a rule, how much of the control response was suppressed) at 22 mg/kg in series [6] is 45%; in series [10], 90%; in series [18] it was 85%. In addition, the concentration at 24 h in series [7] amounted to 300 nM; in series [12], 35 nM. Also, the clearance in series [8] amounted to 11 mL/min/kg. The concentration at 4 h in series [9] came out at 126 nM; in series [15] it was 2890 nM. In addition, the Kd (usually the constant that tells how readily two partners part at equilibrium) was found to be 380 nM in series [11] and 17 nM in series [16]. Further, the bioavailability – broadly, the share of a dose that reaches the circulation, judged against a reference dose that is usually intravenous – in series [13] is 54%. Besides, the AUC/dose in series [17] is 1836 nM·h.
